Assay results: ChEMBL document CHEMBL1153444, “Discovery of dual inhibitors targeting both HIV-1 capsid and human cyclophilin A to inhibit the assembly and uncoating of the viral capsid” (Bioorg Med Chem, 2009)
Active and inactive are the calls of the source. The rule behind the calls is not given here.

Tests used:
[1] = target: Structural capsid protein (Human immunodeficiency virus 1) (UniProt Q76129); assay: Binding affinity to HIV1 capsid assessed as assembly rate per minute at 2:1 drug to protein ratio by ultraviolet spectrophotometry assay
In short: (§1)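 Turbidity was read at 350 nm every 10 s after a short equilibration delay. Assembly rate (mOD/min) was taken from the initial slope of absorbance versus time.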

[2] = tested on: Simian immunodeficiency virus; assay: Antiviral activity against SIV in human CEM cells assessed as inhibition of virus-induced cytopathogenicity; format: functional, organism-based, CCRF-CEM; conditions: Simian immunodeficiency virus, CCRF-CEM; read-out: EC50
In short: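 SIV syncytium assay in CEM174 cells (2 × 10⁵ cells/ml) infected with 100 TCID₅₀ SIV per well alongside serial compound dilutions. Cultures were kept 5 days at 37 °C in humidified 5% CO₂, then giant-cell formation was scored microscopically. EC₅₀ is the concentration protecting cells from SIV cytopathogenicity by 50%.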

[3] = target: T1, Peptidyl-prolyl cis-trans isomerase A (Homo sapiens, UniProt P62937); assay: Inhibition of human cyclophilin A at 6 degC
In short: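 PPIase assay at 6 °C in 50 mM HEPES, 100 mM NaCl, using Suc-AAPF-pNA substrate (3 mM stock in THF with 480 mM LiCl). A390 was recorded for 20 s after about a 6 s mixing delay. Cis–trans rate constants came from nonlinear least-squares fits to an integrated first-order equation, and IC₅₀ was calculated from these.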

[4] = Therapeutic index, TC50 for human CEM cells to EC50 for SIV; format: cell-based, CCRF-CEM
[5] = target: Structural capsid protein (Human immunodeficiency virus 1) (UniProt Q76129); assay: Binding affinity to HIV1 capsid assessed as assembly rate per minute at 0.5:1 drug to protein ratio by ultraviolet spectrophotometry assay; in short: as §1
[6] = Cytotoxicity against human CEM cells; format: cell-based; conditions: CEM cells (CCRF-CEM), read-out: TC50 (the source's name)
[7] = target: Structural capsid protein (Human immunodeficiency virus 1) (UniProt Q76129); assay: Binding affinity to HIV1 capsid assessed as assembly rate per minute by ultraviolet spectrophotometry assay; in short: as §1
[8] = target: Structural capsid protein (Human immunodeficiency virus 1) (UniProt Q76129); assay: Binding affinity to HIV1 capsid assessed as assembly rate per minute at 1:1 drug to protein ratio by ultraviolet spectrophotometry assay; in short: as §1
[9] = target: T1, Peptidyl-prolyl cis-trans isomerase A; assay: Binding affinity to human cyclophilin A by intrinsic tryptophan fluorescence titration assay
In short: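 CypA intrinsic tryptophan fluorescence titration in 20 mM Tris–HCl, 100 mM NaCl, pH 7.4, at 25 °C, with compounds from 10 mM DMSO stocks. Excitation was 280 nm and emission was read at 340 nm. Kd was obtained by fitting intensity against final compound concentration to F₀/F = 1 + Ka·C.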

[10] = target: Human immunodeficiency virus type 1 integrase (Human immunodeficiency virus 1) (UniProt Q7ZJM1); assay: Inhibition of HIV1 integrase at 20 uM; design: scale not given: the % may be the effect or the level left
In short: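 Recombinant HIV-1 integrase (E. coli) was preincubated with compound for 30 min. It was then incubated for 30 min at 37 °C on plate-immobilized donor duplex in Tris–HCl pH 7.8, 25 mM NaCl, 7.5 mM MgCl₂, 5 mM β-mercaptoethanol and BSA. Biotinylated target duplex was added for 1 h at 37 °C. Integration products were detected by pNPP phosphatase read-out at A405, and inhibition was taken as the decrease in final absorbance.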

[11] = target: Protease (Human immunodeficiency virus 1) (UniProt Q9YQ12); assay: Inhibition of HIV1 protease
In short: (§2)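 HIV-1 protease was preincubated with inhibitor (DMSO) for 20 min at room temperature in 0.1 M MES, 0.2 M NaCl, 5 mM EDTA, pH 5.5. The reaction was started with substrate Lys-Ala-Arg-Val-Leu-Phe(NO₂)-Glu-Ala-Met, and hydrolysis was followed as the A280 decrease over 40 min. Inhibition ratio was taken from Ai/A₀, with and without inhibitor.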

[12] = target: Protease (Human immunodeficiency virus 1) (UniProt Q9YQ12); assay: Inhibition of HIV1 protease assessed as decrease in UV absorbance; conditions: concentration not given here; in short: as §2
[13] = target: Protease (Human immunodeficiency virus 1) (UniProt Q9YQ12); assay: Inhibition of HIV1 protease assessed as decrease in UV absorbance at 10 uM; in short: as §2

T1 sequence (P62937 whole entry): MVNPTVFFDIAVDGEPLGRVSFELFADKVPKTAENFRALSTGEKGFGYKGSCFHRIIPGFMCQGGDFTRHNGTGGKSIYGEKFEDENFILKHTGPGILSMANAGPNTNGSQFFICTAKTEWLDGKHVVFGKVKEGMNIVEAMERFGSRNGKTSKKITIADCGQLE
Chain of Structural capsid protein (Human immunodeficiency virus 1) (Q76129 as listed by the source): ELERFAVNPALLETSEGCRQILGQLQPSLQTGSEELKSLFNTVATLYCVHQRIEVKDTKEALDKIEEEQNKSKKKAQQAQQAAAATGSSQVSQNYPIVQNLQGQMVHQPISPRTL
Chain of Human immunodeficiency virus type 1 integrase (Human immunodeficiency virus 1) (Q7ZJM1 as listed by the source): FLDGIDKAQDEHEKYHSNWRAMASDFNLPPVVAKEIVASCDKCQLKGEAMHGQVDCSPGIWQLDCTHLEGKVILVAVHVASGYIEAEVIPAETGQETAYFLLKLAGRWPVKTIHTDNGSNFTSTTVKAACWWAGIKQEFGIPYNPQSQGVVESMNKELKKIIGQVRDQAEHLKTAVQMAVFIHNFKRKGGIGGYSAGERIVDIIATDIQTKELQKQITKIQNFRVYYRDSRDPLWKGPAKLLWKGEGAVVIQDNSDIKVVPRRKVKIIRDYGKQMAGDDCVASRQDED
Chain of Protease (Human immunodeficiency virus 1) (Q9YQ12 as listed by the source): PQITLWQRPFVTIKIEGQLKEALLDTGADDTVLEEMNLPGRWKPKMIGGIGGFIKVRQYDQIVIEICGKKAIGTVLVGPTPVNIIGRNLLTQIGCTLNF

Row | SMILES | Activity (milli optical density/minute) [1] | EC50 [2] [µM] | IC50 [3] [µM] | selectivity ratio [4] | Activity (milli optical density/minute) [5] | CC50 [6] [µM] | Activity (milli optical density/minute) [7] | Activity (milli optical density/minute) [8] | Kd ([9]; read-out: Kd) [µM] | Activity [7] | Activity [10] [%] | Activity [11] | inhibition [12] [%] | Kd [9] | inhibition [13] [%]
1 | Cc1cc(NS(=O)(=O)c2ccc(NC(=S)Nc3cccc(Cl)c3)cc2)no1 | 11.4 | 1 | 0.33 | 92 | 43.2 | 91.9 | 15.8 | 38.4 | 79.6 | – | – | – | – | – | –
2 | CCN(CC)c1nc(C)cc(NCCNC(=S)Nc2cccc(Br)c2)n1 | – | 5.5 | – | 2 | – | 8.43 | – | – | 200 | inactive | – | – | – | – | –
3 | O=C1OCc2ccc(NC(=S)Nc3cccc(Br)c3)cc21 | – | 4.6 | – | 7 | – | 30.8 | 69.6 | – | 125 | – | < 20 | inactive | – | – | –
4 | O=C1OCc2ccc(NC(=S)Nc3cc(F)cc(F)c3)cc21 | – | 6.1 | – | 11 | – | 69.1 | 63.6 | – | 513 | – | < 20 | inactive | – | – | –
5 | Cc1cc(NS(=O)(=O)c2ccc(NC(=S)Nc3ccc(C)c(Cl)c3)cc2)no1 | – | 0.6 | 0.65 | 127 | – | 74.4 | 36.4 | – | 55.8 | – | – | – | < 5 | – | –
6 | COc1ccc(NC(=S)Nc2ccc3c(c2)C(=O)OC3)cc1 | – | 4.7 | – | 20 | – | 91.9 | 59.1 | – | 172 | – | < 20 | inactive | – | – | –
7 | COc1ccc(NS(=O)(=O)c2ccc(NC(=S)Nc3ccc(Cl)cc3)cc2)cc1 | – | 4.1 | – | 19 | – | 77.5 | 26.3 | – | 60.8 | – | – | – | – | – | –
8 | Cc1ccc(NC(=S)Nc2ccc(S(=O)(=O)Nc3cc(C)on3)cc2)cc1 | – | 9.6 | – | 4 | – | 41.4 | 45.9 | – | 119 | – | – | – | – | – | –
9 | Cc1ccc(NC(=S)Nc2ccc(S(=O)(=O)Nc3nccs3)cc2)cc1 | – | 2.2 | 0.45 | 9 | – | 20.9 | 59 | – | 76.9 | – | – | – | – | – | –
10 | Cc1ccc(NC(=S)Nc2ccc(S(=O)(=O)Nc3nccs3)cc2)cc1Cl | – | 10.8 | 0.16 | 3 | – | 37 | 27.4 | – | 51.6 | – | – | – | – | – | –
11 | Cc1cc(NS(=O)(=O)c2ccc(NC(=S)Nc3ccccc3C)cc2)no1 | – | 6.2 | 0.6 | 8 | – | 48.4 | 64.8 | – | 116 | – | – | – | – | – | –
12 | CCN(CC)c1nc(C)c([N+](=O)[O-])c(NCCNC(=S)Nc2cccc(Br)c2)n1 | – | 7.4 | 0.81 | 4 | – | 26.2 | 88.1 | – | 79.3 | – | – | – | – | – | –
13 | Cc1cc(NS(=O)(=O)c2ccc(NC(=S)Nc3ccc(Cl)cc3)cc2)no1 | 19.4 | 4.1 | 0.69 | 9 | 52.2 | 37.8 | 29 | 42 | 107 | – | – | – | – | – | –
14 | O=C1OCc2ccc(NC(=S)Nc3cccc(F)c3)cc21 | – | 6.3 | – | 10 | – | 60.2 | 78.6 | – | 140 | – | < 20 | inactive | – | – | –
15 | O=C1OCc2ccc(NC(=S)Nc3cc(Cl)c(Cl)cc3Cl)cc21 | – | 3 | – | 8 | – | 24.4 | 67.8 | – | 147 | – | < 20 | inactive | – | – | –
16 | O=C1OCc2ccc(NC(=S)Nc3ccc(F)cc3)cc21 | – | 15.8 | – | 5 | – | 83.7 | 55.7 | – | 227 | – | < 20 | inactive | – | – | –

Row | SMILES | Activity (milli optical density/minute) [1] | EC50 [2] [µM] | IC50 [3] [µM] | selectivity ratio [4] | Activity (milli optical density/minute) [5] | CC50 [6] [µM] | Activity (milli optical density/minute) [7] | Activity (milli optical density/minute) [8] | Kd ([9]; read-out: Kd) [µM] | Activity [7] | Activity [10] [%] | Activity [11] | inhibition [12] [%] | Kd [9] | inhibition [13] [%]
17 | Cc1ccc(NC(=S)Nc2ccc3c(c2)C(=O)OC3)cc1Cl | – | 4.6 | 0.59 | 4 | – | 18.7 | 19.6 | – | 96.6 | – | < 20 | inactive | – | – | –
18 | Cc1cc(NS(=O)(=O)c2ccc(NC(=S)Nc3cccc(Br)c3)cc2)no1 | – | 0.9 | 0.45 | 66 | – | 58.7 | 31.2 | – | 88.6 | – | – | – | – | – | –
19 | Cc1cc(NS(=O)(=O)c2ccc(NC(=S)Nc3ccccc3)cc2)no1 | – | 7.5 | 0.58 | 7 | – | 49.7 | 39.2 | – | 88.1 | – | – | – | – | – | –
20 | Cc1ccccc1NC(=S)Nc1ccc2c(c1)C(=O)OC2 | – | 2.8 | – | 17 | – | 46.9 | 65.7 | – | – | – | < 20 | inactive | – | Not Active | –
21 | Cc1cccc(NC(=S)Nc2ccc3c(c2)C(=O)OC3)c1 | – | 11.6 | – | 1 | – | 16 | 64.6 | – | 141 | – | < 20 | inactive | – | – | –
22 | O=C1OCc2ccc(NC(=S)Nc3cccc(Cl)c3)cc21 | – | 4.2 | – | 20 | – | 86 | 49.2 | – | 133 | – | < 20 | inactive | < 5 | – | –
23 | Cc1cc(NS(=O)(=O)c2ccc(NC(=S)Nc3cccc(F)c3)cc2)no1 | – | 11.6 | 0.38 | 8 | – | 88 | 76.2 | – | 128 | – | – | – | – | – | –
24 | Cc1ccc(NC(=S)Nc2ccc(C)c([N+](=O)[O-])c2)cc1Cl | – | 3.1 | 0.46 | 12 | – | 38.8 | 60 | – | 88.9 | – | < 20 | inactive | – | – | –
25 | O=S(=O)(Nc1nccs1)c1ccc(NC(=S)Nc2ccc(Cl)cc2)cc1 | – | 5.7 | 0.13 | 3 | – | 19.1 | 52.5 | – | 51 | – | < 20 | inactive | – | – | –
26 | Cc1cc(NS(=O)(=O)c2ccc(NC(=S)Nc3ccc(F)cc3)cc2)no1 | – | 6.9 | 0.35 | 11 | – | 75.4 | 73.8 | – | 110 | – | – | – | – | – | –
27 | COc1ccc(NC(=S)Nc2ccc3ccccc3c2)cc1 | – | 2.3 | – | 7 | – | 16.1 | 66.7 | – | 124 | – | < 20 | inactive | – | – | –
28 | CCN(CC)c1nc(C)c([N+](=O)[O-])c(NCCNC(=S)Nc2ccc(C)c(Cl)c2)n1 | – | 6.3 | 0.74 | 7 | – | 44.2 | 91 | – | 73.3 | – | – | – | – | – | –
29 | COc1ccc(NC(=S)Nc2ccc(S(=O)(=O)Nc3cc(C)on3)cc2)cc1 | – | 1.5 | – | 27 | – | 41.9 | 40 | – | 101 | – | < 20 | inactive | – | – | –
30 | O=C1OCc2ccc(NC(=S)Nc3ccc(Cl)cc3)cc21 | – | 6.2 | – | 14 | – | 83.9 | 49.6 | – | 222 | – | < 20 | inactive | – | – | –
31 | CC(C)(C)NC(=O)[C@@H]1CN(Cc2cccnc2)CCN1C[C@@H](O)C[C@@H](Cc1ccccc1)C(=O)N[C@H]1c2ccccc2C[C@H]1O | – | – | – | – | – | – | – | – | – | – | – | – | – | – | > 90
